Data as given in ChEMBL document CHEMBL2016511, “Development of clickable active site-directed photoaffinity probes for γ-secretase” (Bioorg Med Chem Lett, 2012).
Activity calls are given as the source filed them. The rule behind the calls is not given here.

Legend:
[1] = molecular target: Presenilin-1 (Homo sapiens) (UniProt P49768); experiment: Binding affinity to PS1 Carboxy-terminal fragment in human HeLa cell membrane at 20 nM after 1 hr by photo-affinity based Western blot analysis; format: cell membranes
Outline: (§1)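 HeLa membranes (800 μg in 1.2 mL PBS) incubated 1 h at 37 °C with probe at 20 nM, with or without 1 μM competitor GSI. Photoirradiated at ~350 nm for 30 min at 4 °C, then pelleted. Click with biotin-azide (0.1 mM), TCEP 1.0 mM, CuSO4 1.0 mM, TBTA 0.1 mM, 1 h at room temperature. Solubilized in RIPA, streptavidin pull-down, SDS-PAGE, Western blot with PS1-NTF, PS1-CTF or SPP antibodies.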

[2] = Inhibition of gamma-secretase in CHO-APP cells assessed as amyloid beta-42 production using APP as substrate; format: cell-based; details: Cricetulus griseus
[3] = molecular target: Presenilin-1 (Homo sapiens) (UniProt P49768); experiment: Binding affinity to PS1 N-terminal fragment in human HeLa cell membrane at 20 nM after 1 hr by photo-affinity based Western blot analysis; format: cell membranes; outline: as §1
HeLa = experiment: Binding affinity to SPP in human HeLa cell membrane at 20 nM after 1 hr by photo-affinity based Western blot analysis; format: cell membranes; outline: as §1
[4] = molecular target: Presenilin-1 (Homo sapiens) (UniProt P49768); experiment: Binding affinity to PS1 N-terminal fragment in human HeLa cell membrane at 20 nM by photo-affinity in-gel fluorescence method in presence of GSI L458; format: cell membranes
Outline: (§2)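 HeLa membranes photolabeled with probe at 20 nM, with or without 1 μM competitor GSI L458, then ~350 nm irradiation. Click reaction with TAMRA-azide, then acetone precipitation to remove excess reagent. Resolubilized in loading buffer, separated by SDS-PAGE, and scanned for in-gel fluorescence of PS1-NTF and PS1-CTF bands. Coomassie staining confirmed equal loading.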

[5] = molecular target: Presenilin-1 (Homo sapiens) (UniProt P49768); experiment: Binding affinity to PS1 N-terminal fragment in human HeLa cell membrane at 20 nM by photo-affinity in-gel fluorescence method; format: cell membranes; outline: as §2
[6] = molecular target: Presenilin-1 (Homo sapiens) (UniProt P49768); experiment: Binding affinity to PS1 Carboxy-terminal fragment in human HeLa cell membrane at 20 nM by photo-affinity in-gel fluorescence method in presence of GSI L458; format: cell membranes; outline: as §2
[7] = molecular target: Presenilin-1 (Homo sapiens) (UniProt P49768); experiment: Binding affinity to PS1 Carboxy-terminal fragment in human HeLa cell membrane at 20 nM by photo-affinity in-gel fluorescence method; format: cell membranes; outline: as §2
[8] = molecular target: Presenilin-1 (Homo sapiens) (UniProt P49768); experiment: Binding affinity to PS1 N-terminal fragment in human HeLa cell membrane at 20 nM after 1 hr by photo-affinity-based Western blot analysis in presence of GSI L458; format: cell membranes; outline: as §1

| Activity [1] | IC50 [2] | Activity [3] | Activity [4] | Activity [5] | Activity [6] | Activity [7] | Activity [8] | SMILES | Activity (HeLa) |
| --- | --- | --- | --- | --- | --- | --- | --- | --- | --- |
| Active | 0.004 µM | inactive | inactive | inactive | inactive | Active | – | C#CCCCCNC(=O)[C@H](Cc1ccc(C(=O)c2ccccc2)cc1)NC(=O)[C@H](CC(C)C)NC(=O)[C@H](Cc1ccccc1)C[C@@H](O)[C@H](Cc1ccccc1)NC(=O)OC(C)(C)C | Active |
| – | 0.817 µM | Active | – | – | – | – | inactive | CC(C)C[C@H](NC(=O)[C@H](Cc1ccccc1)C[C@@H](O)[C@H](Cc1ccccc1)NC(=O)c1ccc(C(=O)c2ccccc2)cc1)C(=O)N[C@@H](Cc1ccccc1)C(=O)NCCCCCNC(=O)CCCC[C@@H]1SC[C@@H]2NC(=O)N[C@@H]21 | – |
| – | 0.036 µM | – | – | – | – | – | – | CC(C)C[C@H](NC(=O)[C@H](Cc1ccccc1)C[C@@H](O)[C@H](Cc1ccccc1)NC(=O)OC(C)(C)C)C(=O)N[C@@H](Cc1ccccc1)C(N)=O | – |
| – | 0.03 µM | – | – | – | – | – | – | CC(C)C[C@H](NC(=O)[C@H](Cc1ccccc1)C[C@@H](O)[C@H](Cc1ccccc1)NC(=O)OC(C)(C)C)C(=O)N[C@@H](Cc1ccc(C(=O)c2ccccc2)cc1)C(=O)NCCCCCNC(=O)CCCC[C@@H]1SC[C@@H]2NC(=O)N[C@@H]21 | – |
| inactive | 1 µM | Active | inactive | Active | inactive | inactive | inactive | C#CCCCCNC(=O)[C@H](Cc1ccccc1)NC(=O)[C@H](CC(C)C)NC(=O)[C@H](Cc1ccccc1)C[C@@H](O)[C@H](Cc1ccccc1)NC(=O)c1ccc(C(=O)c2ccccc2)cc1 | inactive |
